Results published in ChEMBL document CHEMBL1687739 (Antimicrob Agents Chemother, 2009).
Calls of active or inactive are those of the source. The calls are words filed in the database; no cut-off is given here.

How the values were obtained:
[1] = Cytotoxicity against rat L6 cells after 72 hrs by microplate alamar blue assay; assay type: cell-based
Outline: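 Rat skeletal myoblast L-6 cells, 4 × 10^4/well in RPMI 1640 with L-glutamine and 10% FBS, were given seven threefold dilutions (90 to 0.123 μg/ml) for 72 h. Alamar Blue was added for 2 h and fluorescence read at ex 536/em 588 nm. Tested in duplicate, assay repeated at least once.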

Plasmodium falciparum = test: Antiplasmodial activity against erythrocytic stage of chloroquine - and pyrimethamine-resistant Plasmodium falciparum K1 assessed as [3H]hypoxanthine incorporation after 48 hrs; assay type: functional, organism-based
Outline: (§1)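 K1 erythrocytic stages were cultured in hypoxanthine-free RPMI 1640 with Albumax, A+ RBC at 2.5% hematocrit and 0.3% parasitemia. DMSO stocks were 10 mg/ml; seven twofold dilutions covered 5 to 0.156 μg/ml. Plates were held at 37°C in 4% CO2/3% O2/93% N2 for 48 h, then 0.5 μCi [3H]hypoxanthine was added for 24 h and scintillation counted. IC50 from sigmoidal curves. SI = L-6 CC50/IC50.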

Trypanosoma cruzi = test: Antitrypanosomal activity against Trypanosoma cruzi Tulahuen C2C4 trypomastigote after 48 hrs; assay type: functional, organism-based; details: Tulahuen C2C4, 48 h
Outline: (§2)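 T. cruzi Tulahuen C2C4 (LacZ) trypomastigotes, 5,000/well, were added to rat L-6 myoblasts seeded 24 h earlier in RPMI 1640 with 10% FBS. After 48 h the medium was replaced with seven threefold drug dilutions (90 to 0.123 μg/ml) and incubated 96 h. CPRG-Nonidet was added and read at 540 nm after 2–6 h to give IC50. Duplicates, assay repeated at least once. SI = L-6 CC50/parasite IC50.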

Leishmania donovani = test: Antileishmanial activity against Leishmania donovani MHOM/ET/67/L82 amastigote after 72 hrs; assay type: functional, organism-based; details: MHOM/ET/67/L82, 72 h
Outline: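 Axenic amastigotes were grown at 37°C under 5% CO2 in SM medium, pH 5.4, with 10% heat-inactivated FBS. 10^5 per well were exposed 72 h to serial dilutions (30 to 0.041 μg/ml). Alamar Blue was added for 2 h, then fluorescence read at ex 536/em 588 nm as % of control. IC50 came from sigmoidal curves. Duplicates, repeated at least once.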

[2] = Selectivity index, CC50 for rat L-6 cells to IC50 for erythrocytic stage of chloroquine - and pyrimethamine-resistant Plasmodium falciparum K1; assay type: functional; outline: as §1
[3] = Selectivity index, CC50 for rat L-6 cells to IC50 for Trypanosoma brucei rhodesiense ST1B900 trypomastigote […]; assay type: functional
Outline: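 Bloodstream-form STIB900, 10^4/well in supplemented MEM with 15% heat-inactivated horse serum, were exposed to seven threefold dilutions (90 to 0.123 μg/ml) for 72 h at 37°C, 5% CO2. Alamar Blue was added for 2–4 h, then fluorescence read at ex 536/em 588 nm. SI = L-6 CC50/IC50. Duplicates, repeated at least once.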

[4] = Selectivity index, CC50 for rat L-6 cells to IC50 for Trypanosoma cruzi Tulahuen C2C4 trypomastigote; assay type: functional; outline: as §2
[5] = test system: Trypanosoma brucei rhodesiense; test: Antitrypanosomal activity against Trypanosoma brucei rhodesiense ST1B900 trypomastigote infected in NMR1 mouse assessed as survival of mouse at 50 mg/kg, ip administered on day 3 post infection for 4 days; assay type: functional, organism-based; design: dose 50 mg/kg

Structure (SMILES)	CC50 at 72 h [1] [µM]	IC50 (Plasmodium falciparum) [µM]	IC50 (Trypanosoma cruzi) [µM]	IC50 (Leishmania donovani) [µM]	Selectivity Index [2]	Selectivity Index [3]	Selectivity Index [4]	Activity [5]
CCC(=O)N(CCCCCCCCCNC(=O)OC(C)(C)C)C1CCN(CCc2ccccc2)CC1	16	1.43	11.7	34.8				
O=[N+]([O-])c1cccc(NC2CCN(CCc3ccccc3)CC2)c1	257	10.6	46.1	23.2				
N=C(N)NCCCCCCCCCNC(=N)N.O=S(=O)(O)O	> 265	0.084			>3162			
CC(C)(C)OC(=O)NCCNC1CCN(CCc2ccccc2)CC1	174	2.06	55.5	81.2				
CC(C)(C)OC(=O)NCCCCCCCNC1CCN(CCc2ccccc2)CC1	32.9	0.77	11.9	> 72	42	41		
CC(C)(C)OC(=O)NCCCCCCNC1CCN(CCc2ccccc2)CC1	39.3	0.9	28.6	> 74	43	36		
CC(C)(C)OC(=O)NCc1cccc(CNC2CCN(CCc3ccccc3)CC2)c1	111	1.66	17.3	78.1		219		
N=C(N)NCCCCCCNC(=N)N.O=S(=O)(O)O	> 302	0.445			>679			
CC(C)(C)OC(=O)NCCCNC1CCN(CCc2ccccc2)CC1	129	2.08	55.4	68.9				
CC(C)(C)OC(=O)NCCCCCCCCCNC1CCN(CCc2ccccc2)CC1	6.05	0.36	3.73	> 67	16	48	<3	
CCC(=O)N(CCCCCCCCCCCCN/C(=N/C(=O)OC(C)(C)C)NC(=O)OC(C)(C)C)C1CCN(CCc2ccccc2)CC1	7.54	0.41	5.2	5.78	18		<3	
CC(C)(C)OC(=O)NCCCCNC1CCN(CCc2ccccc2)CC1	155	1.28	56.3	> 80				
CCC(=O)N(CCCN/C(=N/C(=O)OC(C)(C)C)NC(=O)OC(C)(C)C)C1CCN(CCc2ccccc2)CC1	80.7	1.35	> 53	31				
CCC(=O)N(CCCCCCN/C(=N/C(=O)OC(C)(C)C)NC(=O)OC(C)(C)C)C1CCN(CCc2ccccc2)CC1	24.9	0.85	23.2	13.2	29			
CCC(=O)N(CCN/C(=N/C(=O)OC(C)(C)C)NC(=O)OC(C)(C)C)C1CCN(CCc2ccccc2)CC1	35.6	1.85	36.8	19.1				
N=C(N)NCCCCCCCCNC(=N)N.O=S(=O)(O)O	> 276	0.106			>2608			
CCC(=O)N(CCCCCCCCN/C(=N/C(=O)OC(C)(C)C)NC(=O)OC(C)(C)C)C1CCN(CCc2ccccc2)CC1	21.5	0.6	12.3	14.8	35			
CC(C)(C)OC(=O)NCCCCCNC1CCN(CCc2ccccc2)CC1	95.6	1.53	69	> 77				
CCCCCCCCCCCCCCCCOP(=O)([O-])OCC[N+](C)(C)C [MILTEFOSINE]				0.205				
CC(C)(C)OC(=O)NCCCCCCCCNC1CCN(CCc2ccccc2)CC1	15.5	0.62	5.72	> 69	25	130	<3	inactive
CCCCCCCCCCCCCNC(=N)N.O=S(=O)(O)O [AMINO(TRIDECYLAMINO)METHANIMINIUM HYDROGENSULFATE]	19.6	7.98			2.4			
CC(C)(C)OC(=O)NCCCCCCCCCCCCNC1CCN(CCc2ccccc2)CC1	8.2	0.32	3.16	17.8	25	52	<3	
CCC(=O)N(CCCCCCCCCCCCNC(=O)OC(C)(C)C)C1CCN(CCc2ccccc2)CC1	13.8	1.32	8.07	6.2			<3	
